Results as given in ChEMBL document CHEMBL2412970, “Synthesis and anticancer activity of 2,4-disubstituted furo[3,2-b]indole derivatives” (Eur J Med Chem, 2013).
Active and inactive are the calls of the source. No cut-off for these calls is given here.

How the values were obtained:
[1] = tested on: A498; experiment: Cytotoxicity against human A498 cells after 48 hrs by MTT assay; type: functional, cell-based
[2] = tested on: A498; experiment: Ratio of YC-1 IC50 to compound IC50 for human A498 cells after 48 hrs by MTT assay; type: functional
[3] = tested on: A498; experiment: Cell cycle arrest in human A498 cells assessed as accumulation at sub-G1 phase at 0.5 uM after 48 hrs by propidium iodide staining-based flow cytometry (reference value: 0.10 +/- 0.07%); type: functional
[4] = tested on: TK-10; experiment: Cytotoxicity against human TK10 cells after 48 hrs by sulforhodamine B assay; type: functional; settings: TK-10, 48 h
[5] = tested on: NCI/ADR-RES; experiment: Cytotoxicity against human NCI/ADR-RES cells after 48 hrs by sulforhodamine B assay; type: functional
[6] = tested on: M14; experiment: Cytotoxicity against human M14 cells after 48 hrs by sulforhodamine B assay; type: functional; settings: M14, 48 h
[7] = tested on: NCI-H322M; experiment: Cytotoxicity against human NCI-H322M cells after 48 hrs by sulforhodamine B assay; type: functional
[8] = tested on: A498; experiment: Induction of cell cycle arrest at G2/M phase in human A498 cells assessed as increase in cyclin B1 expression at 0.5 uM after 6 hrs by Western blotting analysis; type: functional, cell-based
Method in brief: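 A498 cells exposed to 0.5 µM for 6, 12, 24, 36 or 48 h, then lysed on ice 30 min and spun 12 000g 20 min. Protein measured by Bradford; 20 µg per lane run on 10% SDS-PAGE, transferred to nitrocellulose, probed for cyclin B1 and CDK1, β-actin as loading control; n = 3 independent experiments.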

[9] = tested on: BT-549; experiment: Cytotoxicity against human BT549 cells after 48 hrs by sulforhodamine B assay; type: functional; settings: BT-549, 48 h
[10] = tested on: SK-OV-3; experiment: Cytotoxicity against human SKOV3 cells after 48 hrs by sulforhodamine B assay; type: functional; settings: SK-OV-3, 48 h
[11] = tested on: NCI-H522; experiment: Cytotoxicity against human NCI-H522 cells after 48 hrs by sulforhodamine B assay; type: functional; settings: NCI-H522, 48 h
[12] = tested on: HCC 2998; experiment: Cytotoxicity against human HCC2998 cells after 48 hrs by sulforhodamine B assay; type: functional; settings: HCC 2998, 48 h
[13] = tested on: NCI-H460; experiment: Cytotoxicity against human NCI-H460 cells after 48 hrs by sulforhodamine B assay; type: functional; settings: NCI-H460, 48 h
[14] = tested on: ACHN; experiment: Cytotoxicity against human ACHN cells after 48 hrs by sulforhodamine B assay; type: functional
[15] = tested on: Detroit 551; experiment: Cytotoxicity against human Detroit 551 cells after 48 hrs by MTT assay; type: cell-based; settings: Detroit 551, 48 h
[16] = tested on: SK-MEL-2; experiment: Cytotoxicity against human SK-MEL-2 cells after 48 hrs by sulforhodamine B assay; type: functional; settings: SK-MEL-2, 48 h
[17] = tested on: A498; experiment: Cell cycle arrest in human A498 cells assessed as accumulation at G2/M phase at 0.5 uM by propidium iodide staining-based flow cytometry; type: functional; settings: TDE = time-dependent effect
[18] = tested on: MDA-MB-435; experiment: Cytotoxicity against human MDA-MB-435 cells after 48 hrs by sulforhodamine B assay; type: functional; settings: MDA-MB-435, 48 h
[19] = tested on: A498; experiment: Cell cycle arrest in human A498 cells assessed as accumulation at G0/G1 phase at 0.5 uM after 48 hrs by propidium iodide staining-based flow cytometry (reference value: 78.70 +/- 0.02%); type: functional
[20] = read-out: pLC50 (the source's name) (converted)

OCc1ccc(Cn2c3ccccc3c3oc(CO)cc32)o1
Activity [1]: Dose-dependent effect | IC50 ([1]; A498, 48 h): 0.21 µM | Ratio IC50 [2]: 1.5 | Activity [3]: 12.76% | GI50 [4]: 0.537 µM | CC50 [4, 20]: > 100 µM | TGI ([4]; read-out: pTGI (converted)): 3.24 µM | GI50 [5]: > 100 µM | CC50 [5, 20]: > 100 µM | TGI ([5]; read-out: pTGI): > 100 µM | GI50 [6]: 13.2 µM | CC50 [6, 20]: > 100 µM | TGI ([6]; read-out: pTGI): > 100 µM | GI50 [7]: > 100 µM | CC50 [7, 20]: > 100 µM | TGI ([7]; read-out: pTGI): > 100 µM | Activity [8]: Active | GI50 [9]: 3.89 µM | CC50 [9, 20]: > 100 µM | TGI ([9]; read-out: pTGI (converted)): 61.7 µM | GI50 [10]: > 100 µM | CC50 [10, 20]: > 100 µM | TGI ([10]; read-out: pTGI): > 100 µM | GI50 [11]: 39.8 µM | CC50 [11, 20]: > 100 µM | TGI ([11]; read-out: pTGI): > 100 µM | GI50 [12]: > 100 µM | CC50 [12, 20]: > 100 µM | TGI ([12]; read-out: pTGI): > 100 µM | GI50 [13]: > 100 µM | CC50 [13, 20]: > 100 µM | TGI ([13]; read-out: pTGI): > 100 µM | GI50 [14]: 79.4 µM | CC50 [14, 20]: > 100 µM | TGI ([14]; read-out: pTGI): > 100 µM | IC50 [15]: > 50 µM | GI50 [16]: > 100 µM | CC50 [16, 20]: > 100 µM | TGI ([16]; read-out: pTGI): > 100 µM | Activity [17]: tde | GI50 [18]: > 100 µM | CC50 [18, 20]: > 100 µM | TGI ([18]; read-out: pTGI): > 100 µM | Activity [19]: 71.26%
